# Measured values reported in article PMC10524360 (Cell chemical biology, 2023).
# “Also recorded” adds a separate entry of the source. Residues, ends and D or L forms follow the SMILES beside them. *: point of attachment. Cbz = O=C(OCc1ccccc1)*; CH2F = FC*
# Legend:
# H460^C Cas9 cells [1] = assay: cell death; type: cell-based, human; conditions: for effect on cell death induced by co-treatment of FSEN1 and RSL3: H460^C Cas9, 5 μM RSL3 + 1 μM FSEN1, Z-VAD 10 μM, Nec1s 1 μM; for effect on cell death induced by co-treatment of FSEN1 and RSL3 / effect on cell death induced by DHA and FSEN1 together: Fer-1 2 μM, DFO 100 μM, idebenone 10 μM, tocopherol 10 μM; for minimal dose that achieves maximal synergy for inducing ferroptosis: checkerboard FSEN1 (0–15 μM) x RSL3 (0–15 μM)
# Outline: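 H460C Cas9 cells get dose series of RSL3 or DHA with vehicle or 1 μM FSEN1, plus ferroptosis inhibitors where indicated (Fer-1 2 μM, DFO 100 μM, idebenone 10 μM, tocopherol 10 μM). Dead cells are stained with SYTOX Green and imaged on IncuCyte over 24 hr. Lethal fraction is dead/total cells, and its AUC is fit against concentration (variable slope) for EC50. Mean ± SEM, 2–3 biological replicates.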
# H460^C FSP1^KO cells = assay: cell death; type: cell-based, human; conditions: for cell death, single agent: 24 h library screen, 40 μM compounds
# Outline: (§1)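 H460C knockout cells (mFSP1-overexpressing where stated) were seeded at 1500 cells/well in 384-well plates 24 h before treatment. Drug-containing medium with 30 nM SYTOX Green was added and cells were imaged in an IncuCyte at 37°C, 5% CO2 every 4 h for 24 h. Lethal fraction = SYTOX+/(SYTOX+ plus mCherry+) objects; AUC was fitted to a variable-slope curve for EC50.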
# H460^C GPX4^KO cells = assay: cell death; type: cell-based, human
# Outline: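 Cells were seeded in triplicate at 1000–1500 cells/well (384-well) 24 h before treatment. Test compound was added in medium with 30 nM SYTOX Green, and the plates were imaged (IncuCyte, 37°C, 5% CO2) every 1.5 or 3 h over 24 h. Lethal fraction = SYTOX+/(SYTOX+ plus mCherry+) objects; AUC averaged over three biological replicates; EC50 from a variable-slope fit.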
# A549 lung cancer cells = assay: RSL3-induced cell death in A549 cells; type: cell-based, human; conditions: RSL3 with 1 μM FSEN1
# H460^C Cas9 cells [2] = assay: lipid peroxidation assay; type: cell-based, human; conditions: 1 μM FSEN1 with 200 nM RSL3
# Outline: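 Cells in 6-well plates were treated 5 h with 200 nM RSL3 ± 1 μM test compound. They were washed in DPBS with Ca/Mg, labelled with BODIPY 581/591 C11 and trypsinised. Green fluorescence was measured by flow cytometry (FITC channel, >10,000 cells). Mean ± SD of n=3; one-way ANOVA with Tukey's test.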
# [3] = metabolic stability in mouse liver microsomes; type: in vitro ADME; conditions: mouse liver microsomes 0.5 mg/mL, 2 μM FSEN1
# Outline: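 The test compound (2 μM) was incubated with 0.5 mg/mL mouse liver microsomes and 1.0 mM NADPH at 37°C, in triplicate, and sampled at 0, 5, 15, 30 and 45 min. Controls were no NADPH (negative) and 2 μM midazolam (positive). t1/2 = ln2/k; CLint = ln2/t1/2 × incubation volume/microsomal protein (μL/min/mg).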
# [4] = in vivo pharmacokinetics in mice; design: species or system BALB/c mice; conditions: single 20 mg/kg I.P. dose
# Outline: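 Mice (20–25 g) were group-housed five per cage at 22°C on a 12 h light/dark cycle. Each received a single 20 mg/kg intraperitoneal dose in a vehicle containing 20% DMSO, 20% ethanol and 20% PEG40. Plasma Cmax and elimination half-life are reported as median (IQR), n=5.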
# FSP1 = biological target: T1, FSP1 (Homo sapiens, UniProt Q9BRQ8); assay: FSP1 enzyme kinetics; type: biochemical
# T1 sequence (Q9BRQ8 2-373 limits assumed): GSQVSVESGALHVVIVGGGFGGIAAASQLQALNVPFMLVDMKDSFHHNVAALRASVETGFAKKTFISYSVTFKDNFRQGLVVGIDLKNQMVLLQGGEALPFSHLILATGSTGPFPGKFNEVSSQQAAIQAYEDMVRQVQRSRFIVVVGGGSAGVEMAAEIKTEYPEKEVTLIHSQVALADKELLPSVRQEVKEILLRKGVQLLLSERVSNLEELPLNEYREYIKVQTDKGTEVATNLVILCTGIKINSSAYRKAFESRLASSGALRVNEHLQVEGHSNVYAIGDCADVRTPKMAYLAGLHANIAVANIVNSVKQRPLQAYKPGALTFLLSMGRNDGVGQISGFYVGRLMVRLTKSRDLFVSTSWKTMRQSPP
# Outline: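 His-tagged human FSP1 (expressed in E. coli, Ni-NTA purified) in PBS was preincubated 30 min at RT with the test compound. NADH series: 25 nM enzyme, 10 μM CoQ-coumarin, 1–50 μM NADH, 50–500 nM compound. CoQ-coumarin series: 6.25 nM enzyme, 1–30 μM CoQ-coumarin, 200 μM NADH, 12.5–125 nM compound. Fluorescence (Ex 405/Em 475 nm) read every 15 s at RT; three biological replicates; Vmax and Km by nonlinear regression.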
# [5] = tested on: FSP1^KO cells overexpressing mFSP1; assay: RSL3-induced ferroptosis in FSP1 knockout cells overexpressing mouse FSP1; type: cell-based, human
# Outline: as §1
# A375 melanoma cells = assay: cell death in A375 cells; type: cell-based, human; conditions: 1 μM FSEN1
# Outline: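 Melanoma cells were treated with the test compound (1 μM), with 2 μM Fer-1 where indicated. Cell death was quantified as SYTOX Green-positive objects per mm2; mean ± SEM of two biological replicates.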
# purified mFSP1 = biological target: T2, purified mFSP1 (Mus musculus, UniProt Q8BUE4); assay: in vitro mFSP1 CoQ1 oxidoreductase activity assay; type: biochemical; conditions: 125 nM mFSP1
# T2 sequence (Q8BUE4 2-380 isoform Q8BUE4-2 limits assumed): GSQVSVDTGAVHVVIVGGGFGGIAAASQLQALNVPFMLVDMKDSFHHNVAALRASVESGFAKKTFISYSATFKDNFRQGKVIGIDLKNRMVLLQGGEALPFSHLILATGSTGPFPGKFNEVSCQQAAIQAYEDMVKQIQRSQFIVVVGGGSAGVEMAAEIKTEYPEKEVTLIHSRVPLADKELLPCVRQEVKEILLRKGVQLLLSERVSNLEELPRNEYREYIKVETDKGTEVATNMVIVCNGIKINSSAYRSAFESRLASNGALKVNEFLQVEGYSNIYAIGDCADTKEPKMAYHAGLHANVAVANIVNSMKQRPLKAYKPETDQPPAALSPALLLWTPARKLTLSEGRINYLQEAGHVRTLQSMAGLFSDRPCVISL
# Outline: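 Purified enzyme in PBS was shaken briefly with the test compound (DMSO) and preincubated 30 min at RT. A 2X NADH/CoQ1 mix started the reaction; final 400 μM CoQ1, 500 μM NADH, 0.01–20 μM compound. Mouse FSP1 was used at 125 nM to match the specific activity of 12.5 nM human FSP1. Absorbance at 355 nm was read every 2.5 min; percent activity was used for IC50.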
# NQO1 = NQO1 (Homo sapiens, UniProt P15559); assay: in vitro NQO1 CoQ1 oxidoreductase activity assay; type: biochemical; conditions: increasing concentrations of FSEN1
# NQO1, sequence (P15559 2-274 limits assumed): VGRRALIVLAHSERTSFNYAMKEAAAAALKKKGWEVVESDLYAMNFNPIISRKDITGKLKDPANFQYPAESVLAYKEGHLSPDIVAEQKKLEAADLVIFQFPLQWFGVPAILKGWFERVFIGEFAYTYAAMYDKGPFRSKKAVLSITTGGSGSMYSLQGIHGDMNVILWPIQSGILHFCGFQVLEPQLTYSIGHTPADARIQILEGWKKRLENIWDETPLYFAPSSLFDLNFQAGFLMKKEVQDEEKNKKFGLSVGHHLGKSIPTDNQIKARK
compound,measurement,setting,value
"CC(=O)N(O)CCCCCNC(=O)CCC(=O)N(O)CCCCCNC(=O)CCC(=O)N(O)CCCCCN [DFO, deferoxamine]",effect on cell death induced by co-treatment of FSEN1 and RSL3,H460^C Cas9 cells [1],blocked
same,effect on cell death induced by DHA and FSEN1 together,"H460^C Cas9 cells [1]; H460^C cells, 1 μM FSEN1",completely suppressed
"C[C@H]1[C@@H](O)O[C@@H]2O[C@@]3(C)CC[C@H]4[C@H](C)CC[C@@H]1[C@@]24OO3 [DHA, dihydroartemisinin, reference compound]","cell death, single agent",H460^C FSP1^KO cells; H460^C FSP1^KO cells,selectively induced cell death
same,"cell death, single agent",H460^C Cas9 cells [1]; H460^C Cas9 cells,induced minimal amounts of ferroptosis on its own
COc1ccc(N2CCN(Cc3cn4c(-c5ccc(Br)cc5)nnc4s3)CC2)cc1 [FSEN1],EC50,"H460^C GPX4^KO cells; read-out: EC50 for triggering cell death, lethal fraction (AUC) over 24 hr",69.4 nM
same,sensitizing effect on ferroptosis induction,A549 lung cancer cells,particularly large sensitizing effect
same,lipid peroxidation (BODIPY C11),H460^C Cas9 cells [2],sensitized cells to lipid peroxidation
same,intrinsic clearance (CLint),[3],11.54 μL/min/mg protein
same,median elimination half-life,"[4]; n=5, IQR 6.1 – 8.8",8.0 h
same,median maximum plasma concentration,"[4]; n=5, IQR 71.0–123.0",97.6 ng/mL
same,change in Kcat values,FSP1; as FSEN1 concentrations increased,decrease
same,mechanism of FSP1 inhibition,"FSP1; varied NADH and CoQ-coumarin, parallel Lineweaver-Burke slopes",uncompetitive inhibitor
same,additional sensitization to DHA and FINO2 induced cell death,"H460^C FSP1^KO cells; FSP1^KO cells, 1 μM FSEN1",no additional sensitizing effect
same,effect on sensitivity to RSL3-induced cell death,"H460^C FSP1^KO cells; H460^C FSP1^KO cells, 1 μM FSEN1",did not result in any additional sensitization; also recorded: no effect
same,effect on ferroptosis sensitivity (RSL3),"[5]; FSP1^KO cells overexpressing mFSP1, 1 μM FSEN1",no effect
same,effect on sensitivity to RSL3,"[5]; FSP1^KO cells overexpressing mFSP1, FSEN1 up to 15 μM",no effect
same,sensitization to cell death induced by GPX4 inhibitors RSL3 and ML162,"H460^C Cas9 cells [1]; H460^C Cas9 cells, 1 μM FSEN1",sensitized
same,sensitization to cell death induced by DHA and FINO2,"H460^C Cas9 cells [1]; H460^C cells, 1 μM FSEN1",strongly sensitized
same,minimal dose that achieves maximal synergy for inducing ferroptosis,H460^C Cas9 cells [1]; H460^C Cas9 cells,0.55 µM
same,ferroptosis in the absence of an RSL3 co-treatment,A375 melanoma cells,induced a small amount of ferroptosis
same,effect on CoQ1 oxidoreductase activity of purified mFSP1,purified mFSP1,no effect
same,effect on CoQ oxidoreductase activity of NQO1,NQO1,no effect
"CCOC(=O)c1ccc(NC2CCCCC2)c(N)c1 [Fer-1, ferrostatin-1]",effect on cell death induced by co-treatment of FSEN1 and RSL3,H460^C Cas9 cells [1],blocked
same,effect on cell death induced by DHA and FSEN1 together,"H460^C Cas9 cells [1]; H460^C cells, 1 μM FSEN1",strongly suppressed
CN1C(=O)NC(Cc2c[nH]c3c(Cl)cccc23)C1=O (centres unmarked) [Nec1s],effect on cell death induced by co-treatment of FSEN1 and RSL3,H460^C Cas9 cells [1],no effect
COC(=O)c1ccc([C@@H]2c3[nH]c4ccccc4c3C[C@@H](C(=O)OC)N2C(=O)CCl)cc1 [RSL3],"cell death, single agent",H460^C FSP1^KO cells; H460^C FSP1^KO cells,cytotoxic
same,"cell death, single agent",H460^C Cas9 cells [1]; H460^C Cas9 cells,not the H460^C Cas9 cells
same,minimal dose that achieves maximal synergy for inducing ferroptosis,H460^C Cas9 cells [1]; H460^C Cas9 cells,0.55 µM
COC(=O)C[C@H](NC(=O)[C@H](C)NC(=O)[C@@H](NC(=O)OCc1ccccc1)C(C)C)C(=O)CF [Z-VAD-FMK] (Cbz-Val-Ala-Asp(OMe)-CH2F),effect on cell death induced by co-treatment of FSEN1 and RSL3,H460^C Cas9 cells [1],no effect
"Cc1ccc(-c2c(C#N)c(N)n3c(nc4ccccc43)c2C#N)cc1 [iFSP1, reference compound]","cell death, single agent",H460^C GPX4^KO cells,selectively triggered cell death
same,"cell death, single agent",H460^C Cas9 cells [1]; H460^C Cas9 cells,not in the H460^C Cas9 cells
COC1=C(OC)C(=O)C(CCCCCCCCCCO)=C(C)C1=O [idebenone],effect on cell death induced by co-treatment of FSEN1 and RSL3,H460^C Cas9 cells [1],blocked
same,effect on cell death induced by DHA and FSEN1 together,"H460^C Cas9 cells [1]; H460^C cells, 1 μM FSEN1",strongly suppressed
tocopherol,effect on cell death induced by co-treatment of FSEN1 and RSL3,H460^C Cas9 cells [1],blocked
same,effect on cell death induced by DHA and FSEN1 together,"H460^C Cas9 cells [1]; H460^C cells, 1 μM FSEN1",strongly suppressed
